Laboratory results: the EternaBench riboswitch data

System: MS2 coat protein
Assay: apparent Kd, MS2 coat protein; higher = weaker binding; RNA-MaP array; FMN 200 µM where present
Outline: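 Each design was made on Illumina sequencing-chip clusters by stalled E. coli RNA polymerase and titrated with SNAP-549-labelled MS2 coat protein from 0.7 or 1.5 nM, doubling to 3 µM, in the absence and then the presence of constant ligand. The buffer was 100 mM Tris-HCl pH 7.5, 80 mM KCl, 4 mM MgCl2, BSA, DTT, yeast tRNA and Tween-20. The apparent Kd is the median of filtered per-cluster fits of binding curves, with green signal normalised to red-channel RNA signal and control-cluster median Fmax.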

[1] = designed as: OFF switch for flavin mononucleotide, no ligand
[2] = ligand present: flavin mononucleotide, designed as: OFF switch for flavin mononucleotide
[3] = designed as: ON switch for flavin mononucleotide, no ligand
[4] = ligand present: flavin mononucleotide, designed as: ON switch for flavin mononucleotide

Row | Sequence | apparent Kd [1] | apparent Kd [2] | apparent Kd [3] | apparent Kd [4]
1 | AGCGUGUAAGGAUAUACGUCGGACAGCAAAUGCUAUCCCUAGUAGAAGGUACAUGAGGAUCACCCAUGUGUCCA | 22.9 nM | 58.8 nM |  | 
2 | AAACAAGCAGGGAUGCUUCGCAGGGAGGAUAUCUGACUGGGCGGACAUGAGGAUCACCCAUGUACAGAGAAGGCCCAAAGCACC | 620 nM | 32 nM |  | 
3 | GUUUGGGCAGGAUAUACAUGAGGAUCACCCAUGUGUUUUUUGUGUGUUUUGUUAUCGUGUAGAAGGGUUCGGGC | 68.5 nM | 147 nM |  | 
4 | UCAGUAGAGUCAGGAUAUACCGAAAAGAAUCCUCACAUGAGGAUCACCCAUGUAGAAGGGACUCUACUGUAAGUCGGAAACGAC | 91.8 nM | 868 nM |  | 
5 | GGAUGACAAAGUCAUCCAAUUCGAACAUGAGGAUCACCCAUGUAGGAUAUGGUACUCAAAGAGUACCAGAAGGACAUGUGCUUU | 38.1 nM | 145 nM |  | 
6 | GGCCCACAUGAGGAUCACCCAUGUGAGGAUAUGUUAGUUUCGGCGAAAGCCGAAAUUAACAGAAGGCACAGGCC | 11.7 nM | 13.6 nM |  | 
7 | AAAAGACAUGAGGAUCACCCAUGUAAAAACAUGAGAGGAUAUCAUCUGACUUCGGUCAGAUGAGAAGGCUCAUGUC |  |  | 48.7 nM | 26.9 nM
8 | UGUGUUAUUGGAGGAUAUCGAUAUCAAACAUGAGGAUCACCCAUGUUGAGGAUCACACAUGUCCAUGAGAAGGCCGACGUAGUG |  |  | 10.5 nM | 10.5 nM
9 | GCAACGCCUGACAUGAGGAUCACCCAUGUUAGAUUGUUAUGUCAGGAUAUAGUCUAGAAACUAGACUAGAAGGGAUAUGUUGCU |  |  | 1010 nM | 161 nM
10 | AAUAGUUCCGAGGAUAUAUCUCCACCGUGGGUGGUAGAAGGCGGGACAUGAGGAUCACCCAUGUACAAAUUCUC | 75.2 nM | 98.1 nM |  | 
11 | GGUGUCGCAUGAGGAUAUGGUCAGCUUUGCUGACCAGAAGGCAUGUCAAUAGACAUGAGGAUCACCCAUGUAGUAAAGACACCA |  |  |  | 37.1 nM
12 | UUAAAUCAUGUAGGAUAUGCAUGGCGAAGCUACGCAGAAGGACAUGAGGAUCACCCAUGUUAUAGCUACCGAGUUCGGUGGCAA | 109 nM | 224 nM |  | 
13 | CUCGGCGAGGGAGGAUAUCCCUAUGAGGCGGUGCAGCUCGGGAACAUGAGGAUCACCCAUGUAGCGGAGAAGGCCCAUACGCCU | 9.59 nM | 34.5 nM |  | 
14 | AUAUUCUAGAUAGGAUAUACUGAGGUUGAAUGGGUAGAAGGAUCGUUAGAGUGGACUACAUGAGGAUCACCCAUGUUGUUUAUU |  |  | 48.3 nM | 42.7 nM
15 | GUUUAGUGAGGAUAUGUGGCUUCGAUCGUGCGCGGUCGGCUACAGAAGGCACAUGAGGAUCACCCAUGUUCCUC | 37.1 nM | 506 nM |  | 
16 | CGAUAUAUGAAGGGCAAAGGCCCACAUGAGGAUCACCCAUGUAGAAGGCGAUCCGCAACGCGGAUCGAGGAUAUAUAGUAUACA | 8.45 nM | 8.1 nM |  | 
17 | GUAGCAUACAGAGGAUAUUCAAACCGGAAACGGAACAUGAGGAUCACCCAUGUGGCGAAAGCCAGGGAGAAGGCUGAAUGCUAC |  |  | 44.5 nM | 16.8 nM
18 | GGGAGUGGAGGGAAUAACAUGAGGAUCACCCAUGUAUGGGAGAGAAGGCAGGUCGGAGGGCGGUCUGAGGAUAUUUAGACUCCU |  |  | 8.96 nM | 7.43 nM
19 | CGUUCACAUGAGGAUCACCCAUGUCAGAUUUGGUCAGGAUAUGGUCGGCUUCCGCUAUUGCCAGAAGGGACUGUUG |  |  | 30.5 nM | 23.9 nM
20 | GUUAAGAACUAAGGAUAUUGAAUACAUAUGUUUAACAUGAGGAUCACCCAUGUGGGUUGCGGUAUCGAGAAGGUAGAAUAAUAG |  |  | 115 nM | 113 nM
21 | GGAAAUCAUGUAGGAUAUGCAUGGCGAAGCUACGCAGAAGGACAUGAGGAUCACCCAUGUUAUAGCGUCCGAGAAAGGAUGCAA | 111 nM | 167 nM |  | 
22 | CAAUUUAUGUCAGGAUAUACAAUACAAUGAUUAGUAGAAGGGAUUAAUACAUGAGGAUCACCCAUGUCAUGUGUCAUCGUACCC | 28.1 nM | 23.3 nM |  | 
23 | GGAAAACAUGAGGAUCACCCAUGUGAGGAUAUCGAUGUCCAGGGCCUGGUGCGGGACUCGAGAAGGCACUGGGA | 62.9 nM | 126 nM |  | 
24 | AAAGUGUAAGGAUAUGCUGCUCGUCACUUGCGUGAUGAGUAGCAGAAGGUACAUGAGGAUCACCCAUGUAAAAA | 28.8 nM | 38.3 nM |  | 
25 | UGUAUUAAUGGAGGAUAUCGAUAUCAAACAUGAGGAUCACCCAUGUUGAGGAUCACCCAUGUCCACGAGAAGGCUGGCGUACGU |  |  | 16.6 nM | 18.1 nM
26 | ACUUUACAUGAGGAUCACCCAUGUUUUGGUGGAUCAGGAUAUAAAUUGAAUGAGUUUUAGUUAGAAGGGAUAUUUA |  |  | 89.8 nM | 99 nM
27 | AGAGCCUCGUGAGGAUAUACAUGAGGAUCACCCAUGUAAUAAGAUCAACGGAGGAAACUCCGAAUGUAGAAGGCACGAGGCUCA | 37.2 nM | 423 nM |  | 
28 | AAACACGGACAUGAGGAUCACCCAUGUGGCGAAAGCCUUGGGAGAAGGCCGAUUGCAAAGCAAUCGGAGGAUAUUCGUACCGUG |  |  | 237 nM | 13.8 nM

Row | Sequence | apparent Kd [1] | apparent Kd [2] | apparent Kd [3] | apparent Kd [4]
29 | AUAUAGUCAGGAUAUCGAAGUGAGUGUUGGUGGGUAAGGUACGAGAAGGGACAUGAGGAUCACCCAUGUAGGAA | 59.7 nM | 44.1 nM |  | 
30 | AAAAGUCGAGGAUAUGCAAAAUGAUUGCGAAAGCAAUCAAAACAUGAGGAUCACCCAUGUAGAAGGCGACAAAA | 21.3 nM | 13.9 nM |  | 
31 | AUACCUUAUGAGAAGGCGAUCAUGAAACAUGAUCGAGGAUAUCAUGUAAACAUGAGGAUCACCCAUGUAUGGGUAUUAUGGUAU |  |  | 57.4 nM | 10.9 nM
32 | GCGUGGUUCUAGAAGGUGCUAGCGAUAAGCUAGCAAGGAUAUAGACAUGAGGAUCACCCAUGUCUUUGUGAAAUCGACACACGC | 5.58 nM | 6.39 nM |  | 
33 | CAGGUAGACUGAGGAUAUACAAUAAAGACCUAGUCUAUCUAGGUCUCCACAUGAGGAUCACCCAUGUAGAAGGCAGUCUGCCUG | 18.1 nM | 44.2 nM |  | 
34 | UGAUCUUACAUGAGGAUCACCCAUGUAGGCCUGUAACUAACCAGAAGGCACGUAGAGUAAAACAGUGAGGAUAUGGAUGACGUA |  |  | 22.4 nM | 9.35 nM
35 | ACGCUUUGGGAGAAGGUACGUUAAUUUUUUUCCACAUGAGGAUCACCCAUGUAAGGAUAUCCCGUCGUUAAAUAGGCUACAGCA | 9.59 nM | 9.37 nM |  | 
36 | CGCUAGUCAGGAUAUACGAACAUGUCAAAAGACGUGAAGGGACAUGAGGAUCACCCAUGUAGAAGGGACUAGCA | 35.7 nM | 114 nM |  | 
37 | AAACAUGUCCGAGGAUAUCUGGAAACAUUUUCAAGAGAAGGCGGACAUGAGGAUCACCCAUGUCUCUCCUCAUCAAAUCCAAGU | 21.4 nM | 148 nM |  | 
38 | CACAUUUUAACAGGAUAUGUAAGGUUGUUUAUUAUUGCAUUUACACUCAUUACAGAAGGGUUAUACAUGAGGAUCACCCAUGUG |  |  | 20.1 nM | 14.5 nM
39 | UUGGCAACGUAGAAGGGUGACAUGAGGAUCACCCAUGUGCCGAUAUUUCUCGAGAUAUGUCGGCCACAGGAUAUACGUGCGAAC |  |  | 107 nM | 120 nM
40 | AAAAUGUGAGGAUAUCAGGUGUGCUAGAGAACUGGUACAUCUGAGAAGGCACAUGAGGAUCACCCAUGUUCUUC | 34.6 nM | 156 nM |  | 
41 | UGUUGUAUUACAGGAUAUCUAGUAUUUAUAUUUAGAGAAGGGUAUUCACAUGAGGAUCACCCAUGUAUAUACGAGGAAGUUGUG |  |  | 46.3 nM | 49.2 nM
42 | AUCAGCACGUGAGGAUAUGCGUCACUGCGUCAGCAGUGUGGUAAGAUCACAUGAGGAUCACCCAUGUAGAAGGCACGAGCUGAU | 34 nM | 460 nM |  | 
43 | UUUUAGCGAGGAUAUACAUUUUUUUUAUUAUCCUCAUUAUUACAUGAGGAUCACCCAUGUAGAAGGCGCAUUUU | 41 nM | 139 nM |  | 
44 | CCCGUGUGUUAAGGAUAUGGCAGGCGCGUUGAACCAGAAGGUAGCACAUGAGGAUCACCCAUGUGAAUGCUCACGACUCGAGCA | 40.1 nM | 23.6 nM |  | 
45 | ACCAUUUACUAGUUUUCUAUACAUGAGGAUCACCCAUGUUUUGAGGAUAUCAGCGUGAAACACGCUGAGAAGGCAAAACAUUCG | 181 nM | 342 nM |  | 
46 | UGUAAUGCUAUUGCAGAGGUUUAGAAGGAUAUACAUCGACAUGACCGUACAUGAGGAUCACCCAUGUAGAAGGUCUAACUUCUU | 4.95 nM | 4.91 nM |  | 
47 | GGACGACACAUCUACAUGAGGAUCACCCAUGUCGAAAGACAUGAGGAUAUGCAUCCUAAUUGGAUGCAGAAGGCAUGGUCGUCC |  |  | 1210 nM | 70.3 nM
48 | AUGACAGGCAGAGCGCAACGGCGAACAUGAGGAUCACCCAUGUAGGAUAUGCUACACAAAGUGUAGCAGAAGGACAUGCGACGA | 48.3 nM | 206 nM |  | 
49 | AAGAAGUCAGGAUAUGCUGCUCGUCACUUGCGUGAUGAGUAGCAGAAGGGACAUGAGGAUCACCCAUGUGGAAG | 111 nM | 240 nM |  | 
50 | GUGGCUCCCACAGGAUAUCCACAUGAGGAUCACCCAUGUCUAAUUAACAAAGGAGAAGGGUGGGACAAUUCUGGUGACUGAGAA |  |  | 30.1 nM | 4.89 nM
51 | ACGACUAGAGGAUAUACAUGAGGAUCACCCAUGUAACUGUCAGGAGACUGACGGAGAUGUAGAAGGCUAGUCGA | 16.6 nM | 39.2 nM |  | 
52 | GGUUACAAGUAAGGAUAUGCAUAUGAAACAUAUGCAGAAGGUACAUGAGGAUCACCCAUGUUAUUGCAAAGCGAAUAAGUAACC | 15.6 nM | 20.9 nM |  | 
53 | AGUCAUACAGGAUAUACAUGAGGAUCACCCAUGUUUAUCCUACAUGGGUGAUCCUCAUGUAGAAGGGUAUGACA | 11.2 nM | 9.45 nM |  | 
54 | GGCAUAAACGAGGAUAUCGUUACGGAAACGUAACGAGAAGGUGUAACAUGAGGAUCACCCAUGUUCCUCAAGCC | 30.5 nM | 33 nM |  | 
55 | ACGUACUGAGGAUAUACGAACAUGUCAAAAGACGUGAAGGGACAUGAGGAUCACCCAUGUAGAAGGCAGUACGA | 42.2 nM | 194 nM |  | 
